Measurements published in ChEMBL document CHEMBL3286292, “Synthesis and antimicrobial activity of amine linked bis- and tris-heterocycles” (2014).
Activity calls are given as the source filed them. The rule behind the calls is not given here.

How the values were obtained:
Format in all cases: functional
Staphylococcus aureus [1] = assay: Antibacterial activity against Staphylococcus aureus assessed as growth inhibition at 25 ug/well after 24 hrs by agar well diffusion method; conditions: for zone of inhibition at 25 µg/disc: read-out: DIZ
How it was run: (§1)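 Agar well diffusion on […] swabbed with a 24 h broth culture. Samples were dissolved in DMSO and loaded at three per-well amounts into 6 mm wells. Incubation was 37 °C for 24 h, then inhibition zone diameter was read in mm. DMSO served as the negative control. Runs were in duplicate and averaged.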

Staphylococcus aureus [2] = assay: Antibacterial activity against Staphylococcus aureus assessed as growth inhibition at 50 ug/well after 24 hrs by agar well diffusion method; conditions: for zone of inhibition at 50 µg/disc: read-out: DIZ; how it was run: as §1
Staphylococcus aureus [3] = assay: Antibacterial activity against Staphylococcus aureus assessed as growth inhibition at 100 ug/well after 24 hrs by agar well diffusion method; conditions: for zone of inhibition at 100 µg/disc: read-out: DIZ; how it was run: as §1
Bacillus subtilis [4] = assay: Antibacterial activity against Bacillus subtilis assessed as growth inhibition at 25 ug/well after 24 hrs by agar well diffusion method; conditions: for zone of inhibition at 25 µg/disc: read-out: DIZ; how it was run: as §1
Bacillus subtilis [5] = assay: Antibacterial activity against Bacillus subtilis assessed as growth inhibition at 50 ug/well after 24 hrs by agar well diffusion method; conditions: for zone of inhibition at 50 µg/disc: read-out: DIZ; how it was run: as §1
Bacillus subtilis [6] = assay: Antibacterial activity against Bacillus subtilis assessed as growth inhibition at 100 ug/well after 24 hrs by agar well diffusion method; conditions: for zone of inhibition at 100 µg/disc: read-out: DIZ; how it was run: as §1
Pseudomonas aeruginosa [7] = assay: Antibacterial activity against Pseudomonas aeruginosa assessed as growth inhibition at 25 ug/well after 24 hrs by agar well diffusion method; conditions: for zone of inhibition at 25 µg/disc: read-out: DIZ; how it was run: as §1
Pseudomonas aeruginosa [8] = assay: Antibacterial activity against Pseudomonas aeruginosa assessed as growth inhibition at 50 ug/well after 24 hrs by agar well diffusion method; conditions: for zone of inhibition at 50 µg/disc: read-out: DIZ; how it was run: as §1
Pseudomonas aeruginosa [9] = assay: Antibacterial activity against Pseudomonas aeruginosa assessed as growth inhibition at 100 ug/well after 24 hrs by agar well diffusion method; conditions: for zone of inhibition at 100 µg/disc: read-out: DIZ; how it was run: as §1
Klebsiella pneumoniae [10] = assay: Antibacterial activity against Klebsiella pneumoniae assessed as growth inhibition at 25 ug/well after 24 hrs by agar well diffusion method; conditions: for zone of inhibition at 25 µg/disc: read-out: DIZ; how it was run: as §1
Klebsiella pneumoniae [11] = assay: Antibacterial activity against Klebsiella pneumoniae assessed as growth inhibition at 50 ug/well after 24 hrs by agar well diffusion method; conditions: for zone of inhibition at 50 µg/disc: read-out: DIZ; how it was run: as §1
Klebsiella pneumoniae [12] = assay: Antibacterial activity against Klebsiella pneumoniae assessed as growth inhibition at 100 ug/well after 24 hrs by agar well diffusion method; conditions: for zone of inhibition at 100 µg/disc: read-out: DIZ; how it was run: as §1
Aspergillus niger [13] = assay: Antifungal activity against Aspergillus niger assessed as inhibition of spore germination at 25 ug/well after 48 hrs by agar well diffusion method; conditions: for zone of inhibition at 25 µg/disc: read-out: DIZ
How it was run: (§2)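 Well diffusion using 6 mm bored wells loaded with DMSO solutions at three per-well amounts, with a DMSO negative control. Plates were held at 28 °C for 48 h, then zone of inhibition diameter was measured in mm. Runs were in duplicate and averaged.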

Aspergillus niger [14] = assay: Antifungal activity against Aspergillus niger assessed as inhibition of spore germination at 50 ug/well after 48 hrs by agar well diffusion method; conditions: for zone of inhibition at 50 µg/disc: read-out: DIZ; how it was run: as §2
Staphylococcus aureus [15] = assay: Antibacterial activity against Staphylococcus aureus assessed as growth inhibition after 24 hrs by broth dilution method
How it was run: (§3)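 Tube broth dilution with fresh nutrient broth as diluent and a 24 h old bacterial culture. Compound dilutions were added to the tubes, which were incubated at 37 °C for 24 h. Solvent control without sample was run in parallel. MIC was the lowest concentration showing no visible turbidity.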

Bacillus subtilis [16] = assay: Antibacterial activity against Bacillus subtilis assessed as growth inhibition after 24 hrs by broth dilution method; how it was run: as §3
Pseudomonas aeruginosa [17] = assay: Antibacterial activity against Pseudomonas aeruginosa assessed as growth inhibition after 24 hrs by broth dilution method; how it was run: as §3
Klebsiella pneumoniae [18] = assay: Antibacterial activity against Klebsiella pneumoniae assessed as growth inhibition after 24 hrs by broth dilution method; how it was run: as §3
Aspergillus niger [19] = assay: Antifungal activity against Aspergillus niger assessed as growth inhibition after 48 hrs by broth dilution method
How it was run: (§4)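 Tube broth dilution with nutrient broth as diluent. Compound dilutions were added to fungal cultures and incubated at 28 °C for 48 h. A solvent control without sample was included. MIC was the lowest concentration with no visible growth or turbidity.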

Penicillium chrysogenum [20] = assay: Antifungal activity against Penicillium chrysogenum assessed as growth inhibition after 48 hrs by broth dilution method; how it was run: as §4
Staphylococcus aureus [21] = assay: Bactericidal activity against Staphylococcus aureus after 24 hrs
Bacillus subtilis [22] = assay: Bactericidal activity against Bacillus subtilis after 24 hrs
Pseudomonas aeruginosa [23] = assay: Bactericidal activity against Pseudomonas aeruginosa after 24 hrs
Klebsiella pneumoniae [24] = assay: Bactericidal activity against Klebsiella pneumoniae after 24 hrs
Aspergillus niger [25] = assay: Fungicidal activity against Aspergillus niger after 48 hrs
Penicillium chrysogenum [26] = assay: Fungicidal activity against Penicillium chrysogenum after 48 hrs
Staphylococcus aureus [27] = assay: Ratio of MBC to MIC for Staphylococcus aureus
Aspergillus niger [28] = assay: Ratio of MFC to MIC for Aspergillus niger

| SMILES | zone of inhibition at 25 µg/disc (Staphylococcus aureus [1]) [mm] | zone of inhibition at 50 µg/disc (Staphylococcus aureus [2]) [mm] | zone of inhibition at 100 µg/disc (Staphylococcus aureus [3]) [mm] | zone of inhibition at 25 µg/disc (Bacillus subtilis [4]) [mm] | zone of inhibition at 50 µg/disc (Bacillus subtilis [5]) [mm] | zone of inhibition at 100 µg/disc (Bacillus subtilis [6]) [mm] | zone of inhibition at 25 µg/disc (Pseudomonas aeruginosa [7]) [mm] | zone of inhibition at 50 µg/disc (Pseudomonas aeruginosa [8]) [mm] | zone of inhibition at 100 µg/disc (Pseudomonas aeruginosa [9]) [mm] | zone of inhibition at 25 µg/disc (Klebsiella pneumoniae [10]) [mm] | zone of inhibition at 50 µg/disc (Klebsiella pneumoniae [11]) [mm] | zone of inhibition at 100 µg/disc (Klebsiella pneumoniae [12]) [mm] | zone of inhibition at 25 µg/disc (Aspergillus niger [13]) [mm] | zone of inhibition at 50 µg/disc (Aspergillus niger [14]) [mm] | MIC (Staphylococcus aureus [15]) [µg] | MIC (Bacillus subtilis [16]) [µg] | MIC (Pseudomonas aeruginosa [17]) [µg] | MIC (Klebsiella pneumoniae [18]) [µg] | MIC (Aspergillus niger [19]) [µg] | MIC (Penicillium chrysogenum [20]) [µg] | other results |
| --- | --- | --- | --- | --- | --- | --- | --- | --- | --- | --- | --- | --- | --- | --- | --- | --- | --- | --- | --- | --- | --- |
| O=C(N[C@H](CO)[C@H](O)c1ccc([N+](=O)[O-])cc1)C(Cl)Cl [CHLORAMPHENICOL] | 30 | 33 | 35 | 32 | 34 | 38 | 25 | 27 | 30 | 38 | 40 | 42 | 31 | 33 | 6.25 | 6.25 | 6.25 | 12.5 |  |  |  |
| CC(=O)N1CCN(c2ccc(OCC3COC(Cn4ccnc4)(c4ccc(Cl)cc4Cl)O3)cc2)CC1 (centres undefined) [KETOCONAZOLE] |  |  |  |  |  |  |  |  |  |  |  |  |  |  |  |  |  |  | 6.25 | 12.5 |  |
| c1ccc(-c2c[nH]c(Nc3cc(-c4ccccc4)n(-c4nc(-c5ccccc5)cs4)n3)n2)cc1 | 27 | 28 | 30 | 24 | 26 | 27 | 15 | 17 | 20 | 28 | 29 | 33 | 32 | 34 | 12.5 | 50 | 50 | 50 | 12.5 | 25 | MBC (Staphylococcus aureus [21]): 50 µg; MBC (Bacillus subtilis [22]): 200 µg; MBC (Pseudomonas aeruginosa [23]): >200 µg; MBC (Klebsiella pneumoniae [24]): >200 µg; MFC (Aspergillus niger [25]): 100 µg; MFC (Penicillium chrysogenum [26]): 100 µg |
| Clc1ccc(-c2csc(Nc3cc(-c4ccc(Cl)cc4)n(-c4nc(-c5ccc(Cl)cc5)cs4)n3)n2)cc1 | 34 | 36 | 38 | 29 | 32 | 35 | 20 | 22 | 25 | 35 | 37 | 41 | 29 | 31 | 6.25 | 25 | 50 | 25 | 12.5 | 50 | MBC (Staphylococcus aureus [21]): 12.5 µg; MBC (Bacillus subtilis [22]): 100 µg; MBC (Pseudomonas aeruginosa [23]): 200 µg; MBC (Klebsiella pneumoniae [24]): 100 µg; MFC (Aspergillus niger [25]): 100 µg; MFC (Penicillium chrysogenum [26]): 200 µg; Ratio (Staphylococcus aureus [27]): 2 |
| Clc1ccc(-c2c[nH]c(Nc3cc(-c4ccc(Cl)cc4)n(-c4nc(-c5ccc(Cl)cc5)cs4)n3)n2)cc1 | 32 | 33 | 35 | 27 | 29 | 30 | 18 | 19 | 23 | 32 | 34 | 38 | 33 | 36 | 6.25 | 50 | 50 | 50 | 6.25 | 25 | MBC (Staphylococcus aureus [21]): 12.5 µg; MBC (Bacillus subtilis [22]): 200 µg; MBC (Pseudomonas aeruginosa [23]): 200 µg; MBC (Klebsiella pneumoniae [24]): 200 µg; MFC (Aspergillus niger [25]): 12.5 µg; MFC (Penicillium chrysogenum [26]): 100 µg; Ratio (Staphylococcus aureus [27]): 2; Ratio (Aspergillus niger [28]): 2 |
| NC(=S)N1N=C(Nc2nc(-c3ccccc3)co2)C[C@@H]1c1ccccc1 |  |  |  |  |  |  |  |  |  |  |  |  |  |  |  |  |  |  |  |  | growth inhibition (GI) (Staphylococcus aureus [1]): inactive; growth inhibition (GI) (Staphylococcus aureus [2]): inactive; growth inhibition (GI) (Staphylococcus aureus [3]): inactive; growth inhibition (GI) (Bacillus subtilis [4]): inactive; growth inhibition (GI) (Bacillus subtilis [5]): inactive; growth inhibition (GI) (Bacillus subtilis [6]): inactive; growth inhibition (GI) (Pseudomonas aeruginosa [7]): inactive; growth inhibition (GI) (Pseudomonas aeruginosa [8]): inactive; growth inhibition (GI) (Pseudomonas aeruginosa [9]): inactive; growth inhibition (GI) (Klebsiella pneumoniae [10]): inactive; growth inhibition (GI) (Klebsiella pneumoniae [11]): inactive; growth inhibition (GI) (Klebsiella pneumoniae [12]): inactive; growth inhibition (GI) (Aspergillus niger [13]): inactive; zone of inhibition (Aspergillus niger [14]): inactive |
| NC(=S)N1N=C(Nc2nc(-c3ccc(Cl)cc3)co2)C[C@@H]1c1ccc(Cl)cc1 |  |  |  |  |  |  |  |  |  |  |  |  |  |  |  |  |  |  |  |  | growth inhibition (GI) (Staphylococcus aureus [1]): inactive; growth inhibition (GI) (Staphylococcus aureus [2]): inactive; growth inhibition (GI) (Staphylococcus aureus [3]): inactive; growth inhibition (GI) (Bacillus subtilis [4]): inactive; growth inhibition (GI) (Bacillus subtilis [5]): inactive; growth inhibition (GI) (Bacillus subtilis [6]): inactive; growth inhibition (GI) (Pseudomonas aeruginosa [7]): inactive; growth inhibition (GI) (Pseudomonas aeruginosa [8]): inactive; growth inhibition (GI) (Pseudomonas aeruginosa [9]): inactive; growth inhibition (GI) (Klebsiella pneumoniae [10]): inactive; growth inhibition (GI) (Klebsiella pneumoniae [11]): inactive; growth inhibition (GI) (Klebsiella pneumoniae [12]): inactive; growth inhibition (GI) (Aspergillus niger [13]): inactive; zone of inhibition (Aspergillus niger [14]): inactive |
| Cc1ccc(-c2csc(NC3=NN(C(N)=S)[C@@H](c4ccc(C)cc4)C3)n2)cc1 |  |  |  |  |  |  |  |  |  |  |  |  |  |  |  |  |  |  |  |  | growth inhibition (GI) (Staphylococcus aureus [1]): inactive; growth inhibition (GI) (Staphylococcus aureus [2]): inactive; growth inhibition (GI) (Staphylococcus aureus [3]): inactive; growth inhibition (GI) (Bacillus subtilis [4]): inactive; growth inhibition (GI) (Bacillus subtilis [5]): inactive; growth inhibition (GI) (Bacillus subtilis [6]): inactive; growth inhibition (GI) (Pseudomonas aeruginosa [7]): inactive; growth inhibition (GI) (Pseudomonas aeruginosa [8]): inactive; growth inhibition (GI) (Pseudomonas aeruginosa [9]): inactive; growth inhibition (GI) (Klebsiella pneumoniae [10]): inactive; growth inhibition (GI) (Klebsiella pneumoniae [11]): inactive; growth inhibition (GI) (Klebsiella pneumoniae [12]): inactive; growth inhibition (GI) (Aspergillus niger [13]): inactive; zone of inhibition (Aspergillus niger [14]): inactive |
| c1ccc(-c2csc(Nc3cc(-c4ccccc4)n(-c4nc(-c5ccccc5)cs4)n3)n2)cc1 | 29 | 31 | 32 | 25 | 26 | 28 | 17 | 18 | 21 | 30 | 32 | 35 | 25 | 28 | 12.5 | 50 | 50 | 50 | 25 | 50 | MBC (Staphylococcus aureus [21]): 50 µg; MBC (Bacillus subtilis [22]): 200 µg; MBC (Pseudomonas aeruginosa [23]): >200 µg; MBC (Klebsiella pneumoniae [24]): >200 µg; MFC (Aspergillus niger [25]): 100 µg; MFC (Penicillium chrysogenum [26]): 200 µg |
